From PMC12374733 (Journal of the American Chemical Society, 2025)
pIC50: −log10 of the molar value. Where two headings read alike, the source gives them in different places. Blank lines part the entries; values can stand above or below the compound they belong to.

Assays:
SH-SY5Y cells = experiment: Cell viability during in-cell synthesis of cinacalcet; format: cell-based, human; conditions: SH-SY5Y; for pIC50: Homo sapiens
Outline: (§1)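 SH-SY5Y cells were pretreated with aldehyde substrate (200 μM) and sodium formate hydride source (1 mM) for 3 h, then washed with fresh media. The amine partner and Cp* iridium catalyst were added together for a further 24 h. Controls lacked one or more reaction components. Viability is expressed relative to untreated cells.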

[1] = as above; format: cell-based, human; conditions: human, SH-SY5Y cells
Outline: as §1

NIH-3T3 cells = experiment: Cell viability, colorimetric sulforhodamine B assay; format: cell-based, mouse
[2] = Lipophilicity, partition between octanol and PBS; format: physicochemical; conditions: shake-flask
[3] = Cell viability, colorimetric sulforhodamine B assay; format: cell-based, mouse; conditions: mouse, NIH-3T3 cells

- pIC50 (SH-SY5Y cells): 3.76
Compound: O=CCCc1cccc(C(F)(F)F)c1 [1p, 3-(3-(trifluoromethyl)phenyl)propanal]
- viability at 3 h, 200 μM [1]: ≥ 85%

- partition coefficients (Log P) [2]: 1.24
Compound: [Cp*Ir(picolinamidate)Cl] [Ir1]
- cell viability relative to untreated control (SH-SY5Y cells; 1p (200 μM), HCOONa (1 mM), (R)-41 and Ir catalyst all present, 24 h): 28%
- pIC50 (NIH-3T3 cells; read-out: 50% inhibition concentration (IC50), NIH-3T3 cell viability): 4.21

Compound: O=CCc1ccccc1 [1c, phenylacetaldehyde]
- viability at 3 h, 400 µM [3]: 38%
- pIC50 (NIH-3T3 cells; Mus musculus, NIH3T3, read-out: 50% inhibition concentration (IC50)): 3.73

- pIC50 (SH-SY5Y cells): 2.82
Compound: C[C@@H](N)c1cccc2ccccc12 [(R)-41, (R)-1-(1-naphthyl)ethylamine]

Compound: OCCc1ccccc1 [2c]
- pIC50 (NIH-3T3 cells; NIH-3T3 cell viability): < 2.15

Compound: CC(N)c1ccc(O)cc1 (stereo not shown) [compound 10, 4-(1-aminoethyl)phenol]
- viability at 24 h, 1 mM [3]: ≥ 84%
- pIC50 (NIH-3T3 cells; Mus musculus, NIH3T3): < 2.10

- pIC50 (SH-SY5Y cells): 4.80
Compound: C[C@@H](NCCCc1cccc(C(F)(F)F)c1)c1cccc2ccccc12 [cinacalcet, reference compound]

Compound: NCCc1ccccc1 [3c, phenethylamine]
- pIC50 (NIH-3T3 cells; Mus musculus, NIH3T3): < 2.15
